Assay outcomes from PubChem.
A selection: hits, their analogues and other compounds. The true share with any hit is near 2.1%.
CXCR6 inh: CXCR6 (human) receptor inhibition | AID 602244 | hit rate 0.36% among 360,000 | inhibition, % at 20 µM | CHO-K1 PathHunter CXCR6 beta-arrestin, luminescence; in the data active = inhibition above about 34%, passing the limit was not always enough;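 also: antagonist mode with CXCL16 agonist at 10 nM final; 0% = 10 nM CXCL16 with DMSO and 100% = unstimulated wells without agonist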
EBI2 block: EBI2 (human) antagonism; P32249; inhibition, % at 5 µM; hit rate 0.81% among 360,000; AID 651636; EBI2 beta-arrestin recruitment, luminescence, 7a,25-OHC stimulated; in the data active = inhibition above about 38%;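 also: enzyme fragment complementation signal reports receptor beta-arrestin coupling in cells; 0% = agonist plus DMSO wells and 100% = wells without agonist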
APJ ag: activates the human apelin receptor APJ; activation, % at 20 µM; P35414; hit rate 0.11% among 330,000; CHO-K1 APJ PathHunter beta-arrestin, luminescence; 0% DMSO wells, 100% apelin;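 active = activation more than six SD over the plate average, tested at 20 µM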;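 also: 0% = DMSO alone and 100% = apelin-13 at 10 nM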
Target sequence (P35414 whole entry, looked up): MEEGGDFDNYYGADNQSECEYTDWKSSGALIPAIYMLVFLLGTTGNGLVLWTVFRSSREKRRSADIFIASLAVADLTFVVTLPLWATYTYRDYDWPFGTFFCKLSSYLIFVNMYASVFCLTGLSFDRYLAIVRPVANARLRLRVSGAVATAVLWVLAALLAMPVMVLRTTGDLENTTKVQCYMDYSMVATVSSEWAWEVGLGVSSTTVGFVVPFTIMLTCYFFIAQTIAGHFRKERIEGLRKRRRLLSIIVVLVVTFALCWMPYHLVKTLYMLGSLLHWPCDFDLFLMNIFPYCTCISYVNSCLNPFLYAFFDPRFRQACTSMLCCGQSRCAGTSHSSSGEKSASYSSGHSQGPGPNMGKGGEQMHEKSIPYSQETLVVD
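Assay system: engineered CHO-K1 APJ arrestin reporter cells; Amount: 1000 CHO-K1 reporter cells seeded per well; Dosing: one dose, 20 µM compound, 1% DMSO; Times: compound stimulation 90 min at 25 °C, detection 60 min; Measured by: luminescent beta-gal fragment complementation, chemiluminescent substrate; Read-out: APJ–arrestin association signal; Controls: DMSO vs Apelin-13 10 nM.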
APJ antagonist: antagonists of human APJ apelin receptor. inhibition, % at 20 µM. CHO-K1 APJ beta-arrestin complementation, luminescence. AID 2521. hit rate 0.32% among 330,000. P35414;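 active = inhibition above about 40% at 20 µM, limit read from the data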;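 also: cells challenged with 10 nM apelin-13 agonist together with compound; plate controls were apelin-13 plus DMSO wells for no effect and DMSO wells lacking apelin-13 for full effect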
HTR2A ag: agonists of mouse serotonin 5-HT2A receptor (HTR2A). P35363. CHO-K1 mHTR2A beta-arrestin complementation, luminescence; percent of 30 µM serotonin response. activation, % at 7.6 µM. hit rate 0.66% among 360,000. AID 624169;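 active = activation above a run cutoff, the mean activation of all tested compounds plus 3 SD, cut at about 14% in these data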;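 also: 0% = plate median of compound wells and 100% = 30 µM serotonin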
CCR6 antag: blocks CCL20-driven beta-arrestin recruitment at human CCR6; inhibition, % at 20 µM; P51684; CHO-K1 CCR6 PathHunter beta-arrestin, luminescence, CCL20-stimulated; hit rate 0.49% among 340,000;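 active = compounds whose inhibition of the agonist-driven luminescence signal at 20 µM reaches about 50%, limit read from the data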;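 also: cells stimulated with CCL20 at 14 nM final; plate controls were DMSO with CCL20 for no effect and DMSO without agonist for full effect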
CXCR6 confirm: confirmation of human CXCR6 receptor antagonists; shares compounds with CXCR6 inh; CHO-K1 CXCR6 PathHunter beta-arrestin, luminescence; inhibition, % at 20 µM; hit rate 65% among 700; AID 602409;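 active = mean inhibition over four retests above 40%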;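 also: receptor stimulated with 10 nM CXCL16 agonist; beta-galactosidase fragment complementation upon beta-arrestin recruitment to receptor; plate controls were CXCL16 plus DMSO for no effect and DMSO without CXCL16 for full effect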
Starred values were filed as active, the others as inactive; / = not tested or not shown.

SMILES | CXCR6 inh | EBI2 block | APJ ag | APJ antagonist | HTR2A ag | CCR6 antag | CXCR6 confirm
C=CS(=O)(=O)c1ccc(Oc2ccc(S(=O)(=O)C=C)cc2)cc1 | 64* | 47* | 0 | 39 | 2 | 74* | 66*
CC(=O)OC1CCC2(C)C(CCC3C4CC=C(C(C)=O)C4(C)OC(=O)CC32)C1 (stereo unspecified) | 50* | 52* | / | / | -1 | / | 46*
CCOc1ccc(CNc2ccc(N3CCN(Cc4ccccc4)CC3)cc2)cc1 | 102* | 5 | 8 | -21 | -8 | 15 | 11
Nc1ccc2c(c1)Cc1cc([N+](=O)[O-])ccc1-2 | 6 | 1 | -3 | 14 | -1 | 17 | /
CN(c1c(C#N)c(C(F)(F)F)nn1C)N(S(C)(=O)=O)S(C)(=O)=O | 11 | -2 | -2 | 9 | 4 | 6 | /
CC1C(=O)N(Cc2cn(Cc3ccco3)nn2)CCS(=O)(=O)N1Cc1ccc(-c2ccc(Cl)c(Cl)c2)cc1 (stereo unspecified) | 67* | 11 | / | / | 11 | / | -16
CCCCC(=O)NC(=S)Nc1ccccc1C(=O)Nc1ccccc1 | 51* | 15 | -5 | 27 | -12 | 54* | 54*
CCN(CC(=O)Nc1ccc(NC(C)=O)cc1)C(=O)C1CCCC1 | 6 | -8 | 0 | -18 | 3 | 1 | /
N#Cc1cccc(NC(=O)CCn2ccnc2)c1 | -9 | -2 | -1 | 2 | 4 | -12 | /
CS(=O)(=O)c1ccc(C(=O)OCc2nnc(-c3ccccc3)o2)cc1[N+](=O)[O-] | 64* | 56* | / | / | -3 | 62* | 76*
O=C(c1ccc(NC(=S)NCc2ccc(Cl)cc2)cc1)N1CCCCC1 | 2 | -6 | 0 | -8 | 4 | -2 | /
CCCCCSc1nncc(=O)[nH]1 | -1 | -14 | 1 | 30 | 3 | 7 | /
O=C1C=CC(=O)N1CCCCCCCCCCN1C(=O)C=CC1=O | 87* | 26 | / | / | -6 | 111* | 51*
CC(O)CN(CC(C)O)c1ccc2c(c1)Cc1cc([N+](=O)[O-])ccc1-2 (stereo unspecified) | 38* | 10 | / | / | -3 | 55* | 41*
Cc1ccc(NC(=O)NCCSc2ccc(C)cc2)cc1 | 4 | 7 | -2 | 4 | -4 | 3 | /
N#CC(C#N)=C1C=CC=CN1/C(=C\c1ccco1)C(=O)c1ccc(-c2ccccc2)cc1 | 44* | 29 | / | / | 0 | 83* | 51*
COc1ccccc1-n1c(SC(C)C(=O)NCC2CCCO2)nc2cc(Cl)ccc2c1=O (stereo unspecified) | 16 | 13 | -10 | 35 | -4 | 30 | /
Cc1ncc(CO)c2c1Oc1nc(-c3ccccc3F)nc(SCC(=O)N(C)c3ccccc3)c1C2 | -3 | -21 | 11 | -40 | 4 | -16 | /
CCOC(=O)C1(Cc2ccc(Cl)cc2)CCN(Cc2ccon2)CC1 | 70* | -12 | -1 | 19 | -1 | 4 | 5
CC[N+]1(C)CCC(O)(/C=C/c2ccccc2)C(C(=O)/C=C/c2ccccc2)C1 (stereo unspecified) | 40* | 25 | / | / | -5 | 63* | 68*
CCSC1(SCC)N=C(N)C2(C#N)C(c3ccccc3)NC3=C(CCC3)C12C#N (stereo unspecified) | 7 | 0 | -4 | -11 | 0 | -15 | /
COc1ccc(S(=O)(=O)NCC(c2cccnc2)N2CCN(Cc3ccccc3)CC2)cc1 (stereo unspecified) | 9 | -4 | -5 | 3 | -1 | -1 | /
O=C1N=c2ccccc2=C1c1sc(Nc2cccc(O)c2)nc1O | 20 | 6 | -4 | 33 | -4 | 34 | /
O=C(NCc1cccnc1)/C(=C\c1ccc(-c2cccc(Cl)c2)o1)S(=O)(=O)c1ccccc1 | 33* | 42* | / | / | -2 | 38 | 41*
O=C(NCc1ccco1)c1nc2ccccc2s1 | 41* | -8 | -4 | 5 | -3 | 6 | 11
Cc1cc(O)c(-c2cc(O)c(C)cc2O)cc1O | 64* | 27 | 10 | 0 | -5 | / | 80*
CCOc1ccccc1C(=O)N[C@H](C(=O)NNC(=O)c1cccs1)C(C)C | 6 | -3 | -3 | 8 | 10 | -1 | /
